The values below come from ChEMBL document CHEMBL1149296, “Virtual screening of human 5-aminoimidazole-4-carboxamide ribonucleotide transformylase against the NCI diversity set by use of AutoDock to identify novel nonfolate inhibitors” (J Med Chem, 2004).

SMILES strings stand for the structures. Activity calls are given as the source filed them. The rule behind the calls is not given here.

This assay deals with Bifunctional purine biosynthesis protein ATIC (Homo sapiens, UniProt P31939). The experiment in a line: Inhibition of human AICAR Tfase. The essentials:
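Human ATIC transformylase activity assay run per the cited earlier method. IC50 measured in a mix of 25 nM ATIC, 50 μM AICAR substrate and 8.5 μM 10-formyltetrahydrofolate cofactor, the cofactor made in-house by a modified literature route. Inhibition mode was also examined with 0.1 mg/mL saponin present.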
Regarding `C[C@H](CCC(=O)O)[C@H]1CC[C@H]2[C@@H]3CC[C@@H]4C[C@@H](O)CC[C@]4(C)[C@H]3C[C@H](O)[C@]12C`, the outcome was inactive.

In turn, `Nc1cccc2cc(S(=O)(=O)Nc3ccc(C(=O)O)cc3)ccc12` returned an IC50 of 4.1 µM.

`Cc1ccc(S(=O)(=O)Nc2cc([N+](=O)[O-])c3scnc3c2)cc1` had an IC50 of 36.1 µM.

In turn, `O=C(O)C1=C/C(=C/C(c2ccccc2)c2cc(C(=O)O)c(O)c3ccccc23)c2ccccc2C1=O` (stereo not given) registered a half-maximal inhibitory concentration (IC50) of 204 µM.

Consider `Cc1ccc(S(=O)(=O)N/N=C2/C=C3CC[C@H]4[C@@H]5CC[C@H]([C@H](C)CCCC(C)C)[C@@]5(C)CC[C@@H]4[C@@]3(C)CC2)cc1`, for which the half-inhibitory concentration (IC50) turned out to be 9.6 µM.

As to `CC(C)(O)/C=C/C(=O)[C@](C)(O)[C@H]1[C@H](O)C[C@@]2(C)[C@@H]3CC=C4[C@@H](C=C(O)C(=O)C4(C)C)[C@]3(C)C(=O)C[C@]12C`, the outcome was inactive.

For `CC1=NN(c2ccc(S(=O)(=O)O)cc2)C(=O)C1/N=N/c1ccc(S(=O)(=O)Nc2ccccc2)c(C)c1` (stereo not given), half-maximal inhibition (IC50) required 11.6 µM.

In the case of `CC(CC(=O)O)[C@H]1CC[C@@]2(C)[C@@H]3C(=O)C[C@H]4C(C)(C)[C@@H](O)CC[C@]4(C)[C@H]3C(=O)C[C@]12C` (single isomer, unassigned), the result was inactive.

As for `CN1CCN(c2ccc3[nH]c(-c4ccc5[nH]c(-c6ccc(O)cc6)nc5c4)nc3c2)CC1`, the result was inactive.

With `O=S(=O)(O)c1cc(/N=[N+](\[O-])c2cc(S(=O)(=O)O)c3ccccc3c2)cc2ccccc12`, the IC50 stood at 7.8 µM.

`COc1ccc(C(=O)O[C@H]2CC[C@@]3(C)[C@@H]4CC[C@H]5[C@]6(O)C[C@H](O)[C@@]7(O)[C@@H](CN8C[C@@H](C)CC[C@H]8[C@@]7(C)O)[C@]6(O)C[C@@]53O[C@]24O)cc1OC` [VERATRIDINE] displayed an IC50 of 231 µM.

As for `Cc1ccc2nc(-c3ccc(NC(=O)c4ccc(N)cc4)c(S(=O)(=O)O)c3)sc2c1`, 16.9 µM corresponded to half-maximal inhibition (IC50).

Take `O=C(O)c1cc(C(=O)C(=O)c2cc(C(=O)O)c(O)c3ccccc23)c2ccccc2c1O`: half-maximal inhibition (IC50) required 8.8 µM.

As to `Cc1ccc(OS(=O)(=O)c2ccc(/N=N/c3c(C)[nH]n(-c4ccc(Cl)cc4S(=O)(=O)O)c3=O)cc2)cc1`, the half-inhibitory concentration (IC50) came to 3.3 µM.

For the molecule `C[C@]12CC[C@H]3[C@@H](CCC4=CC(=O)CC[C@@]43C)[C@@H]1CC[C@@H]2C(=O)COS(=O)(=O)c1ccc(Br)cc1`, the IC50 worked out at 13.9 µM.

Regarding `CC(=O)Nc1ccc(S(=O)(=O)Nc2cnc3ccccc3n2)cc1`, the IC50 is 54.7 µM.

For the molecule `O=S(=O)(O)c1ccc(/N=N/c2ccc(/N=N/c3ccc(O)c4cccc(S(=O)(=O)O)c34)cc2)cc1`, the half-maximal inhibitory concentration (IC50) is 11.6 µM.

As to `CC(C)[C@H](C)/C=C/[C@@H](C)[C@H]1CC[C@H]2C3=CC=C4C[C@@H](O)CC[C@]4(C)[C@H]3CC[C@]12C`, the outcome was inactive.

As to `Cc1cc(N)ccc1/N=N/c1cc(S(=O)(=O)O)c2cccc(S(=O)(=O)O)c2c1`, the IC50 was 7.6 µM.

The molecule `NS(=O)(=O)c1cccc2cc(/N=N/c3cccc4c(S(=O)(=O)O)cccc34)ccc12` gave an IC50 of 0.6 µM and a Ki of 0.154 µM.

As to `CC1=NN(c2cc(Cl)c(S(=O)(=O)O)cc2Cl)C(=O)C1/N=N/c1ccc(S(=O)(=O)O)cc1` (stereo not given), inhibition was half-maximal at 20.1 µM (IC50).

In the case of `C[C@]12CC[C@H]3[C@@H](CCC4=CC(=O)CC[C@@H]43)[C@@H]1CCC2OC1(O)C(=O)c2ccccc2C1=O` (stereo not given in full), the result was inactive.

With `C[C@@H]1O[C@@H](O[C@H]2C[C@@H](O)[C@]3(CO)[C@H]4[C@H](O)C[C@]5(C)[C@@H](C6=CC(=O)OC6)CC[C@]5(O)[C@@H]4CC[C@]3(O)C2)[C@H](O)[C@H](O)[C@H]1O`, the result was inactive.

Regarding `CC1CCC2N(C1)CC1C3(O)CC45OC6(O)C(O)CCC4(C)C6CCC5C3(O)CC(O)C13C(C)(O)C23O` (stereo not given), the result was inactive.
